Data: publication PMC9049778 (RSC Advances, 2020)

Key:
[1] = target: PIM-2 (Homo sapiens, UniProt Q9P1W9); assay: PIM-2 kinase assay; type: biochemical
In short: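 Luminescent ADP-Glo readout of ADP formed. Enzyme, substrate, ATP and inhibitor were diluted in kinase buffer, with 5% DMSO as vehicle. The kinase reaction ran 60 min at room temperature. ADP-Glo Reagent was then added for 40 min, followed by Kinase Detection Reagent for 30 min, both at room temperature, before luminescence was recorded.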

[2] = target: PIM-3 (Homo sapiens, UniProt Q86V86); assay: PIM-3 kinase assay; type: biochemical
In short: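 Radiometric filter assay. Active PIM-3 was mixed with substrate (1 mg mL−1 stock) and started with [33P]-ATP cocktail (250 μM ATP stock), then held 15 min at 30 °C. Aliquots were spotted onto P81 phosphocellulose, washed three times for about 10 min each in 1% phosphoric acid, and scintillation-counted. A no-substrate blank was subtracted. Kinase specific activity came from corrected cpm, ATP specific activity, time and enzyme amount.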

[3] = system: lung adenocarcinoma H1650; assay: MTT assay, H1650; type: cell-based; details: Homo sapiens, NCI-H1650, 24 h, read-out: IC50 ± S.D. H1650
In short: (§1)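 Cell lines from ATCC were seeded at 10^4 cells per well in 100 μL medium. They were exposed to the test compound for 24 h at 37 °C under 5% CO2. Then 10 μL MTT (5.0 mg mL−1) was added for 4 h at 37 °C. Cells were lysed in isopropanol/conc. HCl/Triton X100 for 10 min at room temperature with shaking. Formazan was read at 570 nm, in triplicate.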

[4] = target: PIM-1 (Homo sapiens, UniProt P11309); assay: PIM-1 kinase assay; type: biochemical
[5] = target: PIM-1 kinase; details: read-out: IC50 against PIM-1 kinase enzyme; cited from earlier work
[6] = system: human promyelocytic leukemia HL-60; assay: MTT assay, HL-60; type: cell-based; details: read-out: IC50 ± S.D. HL-60, 24 h, mean of 3 independent experiments
In short: as §1

[7] = system: human colon adenocarcinoma HT-29; assay: MTT assay, HT-29; type: cell-based; details: read-out: IC50 ± S.D. HT-29, 24 h, mean of 3 independent experiments
In short: as §1

PIM-2, sequence (Q9P1W9 whole entry): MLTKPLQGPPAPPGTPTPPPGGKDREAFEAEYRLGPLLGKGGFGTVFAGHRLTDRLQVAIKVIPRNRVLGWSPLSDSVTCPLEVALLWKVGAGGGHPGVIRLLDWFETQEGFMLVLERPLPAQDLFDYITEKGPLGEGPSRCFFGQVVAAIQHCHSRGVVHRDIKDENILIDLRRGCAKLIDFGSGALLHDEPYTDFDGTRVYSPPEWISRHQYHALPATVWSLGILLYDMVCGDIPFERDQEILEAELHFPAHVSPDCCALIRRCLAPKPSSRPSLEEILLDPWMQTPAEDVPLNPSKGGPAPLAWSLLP
PIM-1, sequence (P11309 whole entry): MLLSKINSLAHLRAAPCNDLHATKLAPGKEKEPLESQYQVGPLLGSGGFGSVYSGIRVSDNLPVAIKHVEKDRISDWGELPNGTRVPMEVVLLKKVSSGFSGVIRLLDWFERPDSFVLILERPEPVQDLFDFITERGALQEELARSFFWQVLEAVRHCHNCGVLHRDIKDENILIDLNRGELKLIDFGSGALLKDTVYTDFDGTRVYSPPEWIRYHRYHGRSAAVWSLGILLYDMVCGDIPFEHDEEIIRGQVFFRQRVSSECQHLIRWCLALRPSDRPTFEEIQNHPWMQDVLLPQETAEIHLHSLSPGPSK

Row | IC50 [1] [µM] | IC50 [2] [µM] | IC50 [3] [µM] | SMILES | also measured
1 | 0.22 ± 0.01 | 0.36 ± 0.012 | > 100 | COc1ccc(/C=C/C(/C=C2/C(=O)Nc3cc(Br)ccc32)=N\O)cc1 [Compound 6, (E)-6-bromo-3-((2E,3E)-2-(hydroxyimino)-4-(4-methoxyphenyl)but-3-enylidene)indolin-2-one] | IC50 [4]: 0.47 ± 0.013 µM
2 |  |  | > 100 | COc1ccc(/C=C/C(=O)CC2(O)C(=O)Nc3cc(Br)ccc32)cc1 (centres unmarked) [Compound 4, (E)-6-bromo-3-hydroxy-3-(4-(4-methoxyphenyl)-2-oxobut-3-enyl) indolin-2-one] | 
3 |  |  |  | Nc1nccc(-c2c[nH]c3ccc(Br)cc23)n1 [Meridianin C, 4-(5-bromo-1H-indol-3-yl)pyrimidin-2-amine] | IC50 [5]: 1.44 µM
4 |  |  | > 100 | COc1ccc(/C=C/C(=O)/C=C2/C(=O)Nc3cc(Br)ccc32)cc1 [Compound 5, (E)-6-bromo-3-((E)-4-(4-methoxyphenyl)-2-oxobut-3-enylidene)indolin-2 one] | IC50 [6]: 1.4 µM; IC50 [7]: 1.7 µM
5 | 0.64 ± 0.01 | 0.83 ± 0.013 |  | O=c1c(O)c(-c2ccc(O)c(O)c2)oc2cc(O)cc(O)c12 [Querecitin, quercetin, reference compound] | 
